According to ChEMBL document CHEMBL1914423, “New imidazo[2,1-b]thiazole derivatives: synthesis, in vitro anticancer evaluation, and in silico studies” (Eur J Med Chem, 2011):

Legend:
SF-268 = test: Anticancer activity against human SF268 cells assessed as cell growth at 10^-5 M after 48 hrs by SRB assay; type: functional; settings: SF-268, 48 h, read-out: Activity
UACC-62 = test: Anticancer activity against human UACC62 cells assessed as cell growth at 10^-5 M after 48 hrs by SRB assay; type: functional; settings: UACC-62, 48 h, read-out: Activity
In short: (§1)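 NCI-60 single-dose screen: cells in RPMI 1640 with 5% FBS and 2 mM L-glutamine, plated at 5000–40,000 cells/well by doubling time, and preincubated 24 h at 37 °C. Compound given at one concentration from DMSO stock. Cells TCA-fixed and SRB-stained, absorbance at 515 nm. Percent growth relative to time-zero and untreated controls; inhibition % = 100 − growth %.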

[1] = Antiproliferative activity against human A375P cells after 48 hrs by MTT assay; type: functional, cell-based
In short: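 A375P cells in DMEM with 10% FBS at 37 °C, 5% CO2. Seeded at 5×10³ cells/well, held 24 h, then treated with 12-point 3-fold serial dilutions for 48 h. Viability by MTT reduction. IC50 values are means of triplicate experiments.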

NCI/ADR-RES = test: Anticancer activity against human NCI/ADR-RES cells assessed as cell growth at 10^-5 M after 48 hrs by SRB assay; type: functional; settings: read-out: Activity
A498 = test: Anticancer activity against human A498 cells assessed as cell growth at 10^-5 M after 48 hrs by SRB assay; type: functional; settings: A498, 48 h, read-out: Activity
In short: (§2)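 NCI-60 single-dose screen at one concentration. Cells grown in RPMI 1640 with 5% FBS and 2 mM L-glutamine, plated at 5000–40,000 cells/well, and pre-incubated 24 h at 37 °C in 5% CO2 before DMSO-dissolved drug was added. Cells fixed with TCA, SRB-stained, absorbance read at 515 nm. Percent growth calculated against time-zero and untreated control plates.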

SR = test: Anticancer activity against human SR cells assessed as cell growth at 10^-5 M after 48 hrs by SRB assay; type: functional; settings: read-out: Activity; in short: as §1
SNB-19 = test: Anticancer activity against human SNB19 cells assessed as cell growth at 10^-5 M after 48 hrs by SRB assay; type: functional; settings: SNB-19, 48 h, read-out: Activity
DU-145 = test: Anticancer activity against human DU145 cells assessed as cell growth at 10^-5 M after 48 hrs by SRB assay; type: functional; settings: DU-145, 48 h, read-out: Activity; in short: as §2
SW-620 = test: Anticancer activity against human SW620 cells assessed as cell growth at 10^-5 M after 48 hrs by SRB assay; type: functional; settings: SW-620, 48 h, read-out: Activity; in short: as §1
HL-60(TB) = test: Anticancer activity against human HL-60(TB) cells assessed as cell growth at 10^-5 M after 48 hrs by SRB assay; type: functional; settings: HL-60, 48 h, read-out: Activity
In short: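 NCI-60 single-dose screen. Cells in RPMI 1640 with 5% FBS and 2 mM L-glutamine were plated at 5000–40,000 cells/well and preincubated 24 h at 37 °C before one compound concentration. Time-zero plates were TCA-fixed at drug addition. For suspension cells, settled cells were fixed with cold TCA, then SRB-stained and read at 515 nm. Percent growth was calculated from time-zero, control and treated absorbances.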

CAKI-1 = test: Anticancer activity against human Caki1 cells assessed as cell growth at 10^-5 M after 48 hrs by SRB assay; type: functional; settings: CAKI-1, 48 h, read-out: Activity; in short: as §2
OVCAR-4 = test: Anticancer activity against human OVCAR4 cells assessed as cell growth at 10^-5 M after 48 hrs by SRB assay; type: functional; settings: OVCAR-4, 48 h, read-out: Activity
SK-MEL-2 = test: Anticancer activity against human SK-MEL-2 cells assessed as cell growth at 10^-5 M after 48 hrs by SRB assay; type: functional; settings: SK-MEL-2, 48 h, read-out: Activity
SF-539 = test: Anticancer activity against human SF539 cells assessed as cell growth at 10^-5 M after 48 hrs by SRB assay; type: functional; settings: SF-539, 48 h, read-out: Activity
A549 = test: Anticancer activity against human A549 cells assessed as cell growth at 10^-5 M after 48 hrs by SRB assay; type: functional; settings: A549, 48 h, read-out: Activity; in short: as §2
RXF 393 = test: Anticancer activity against human RXF393 cells assessed as cell growth at 10^-5 M after 48 hrs by SRB assay; type: functional; settings: RXF 393, 48 h, read-out: Activity
OVCAR-5 = test: Anticancer activity against human OVCAR5 cells assessed as cell growth at 10^-5 M after 48 hrs by SRB assay; type: functional; settings: OVCAR-5, 48 h, read-out: Activity
HCC 2998 = test: Anticancer activity against human HCC2998 cells assessed as cell growth at 10^-5 M after 48 hrs by SRB assay; type: functional; settings: HCC 2998, 48 h, read-out: Activity; in short: as §2
UACC-257 = test: Anticancer activity against human UACC257 cells assessed as cell growth at 10^-5 M after 48 hrs by SRB assay; type: functional; settings: UACC-257, 48 h, read-out: Activity; in short: as §1
HOP-62 = test: Anticancer activity against human HOP62 cells assessed as cell growth at 10^-5 M after 48 hrs by SRB assay; type: functional; settings: HOP-62, 48 h, read-out: Activity; in short: as §2
COLO 205 = test: Anticancer activity against human COLO205 cells assessed as cell growth at 10^-5 M after 48 hrs by SRB assay; type: functional; settings: COLO 205, 48 h, read-out: Activity; in short: as §2
SNB-75 = test: Anticancer activity against human SNB75 cells assessed as cell growth at 10^-5 M after 48 hrs by SRB assay; type: functional; settings: SNB-75, 48 h, read-out: Activity; in short: as §1
MDA-MB-435 = test: Anticancer activity against human MDA-MB-435 cells assessed as cell growth at 10^-5 M after 48 hrs by SRB assay; type: functional; settings: MDA-MB-435, 48 h, read-out: Activity
HT-29 = test: Anticancer activity against human HT-29 cells assessed as cell growth at 10^-5 M after 48 hrs by SRB assay; type: functional; settings: HT-29, 48 h, read-out: Activity; in short: as §2
BT-549 = test: Anticancer activity against human BT549 cells assessed as cell growth at 10^-5 M after 48 hrs by SRB assay; type: functional; settings: BT-549, 48 h, read-out: Activity; in short: as §2
EKVX = test: Anticancer activity against human EKVX cells assessed as cell growth at 10^-5 M after 48 hrs by SRB assay; type: functional; settings: read-out: Activity; in short: as §2
LOX IMVI = test: Anticancer activity against human LOXIMVI cells assessed as cell growth at 10^-5 M after 48 hrs by SRB assay; type: functional; settings: read-out: Activity; in short: as §2

Row | Compound | growth at 10 µM (SF-268) | growth at 10 µM (UACC-62) | IC50 [1] | growth at 10 µM (NCI/ADR-RES) | growth at 10 µM (A498) | growth at 10 µM (SR) | growth at 10 µM (SNB-19) | growth at 10 µM (DU-145) | growth at 10 µM (SW-620) | growth at 10 µM (HL-60(TB)) | growth at 10 µM (CAKI-1) | growth at 10 µM (OVCAR-4) | growth at 10 µM (SK-MEL-2) | growth at 10 µM (SF-539) | growth at 10 µM (A549) | growth at 10 µM (RXF 393) | growth at 10 µM (OVCAR-5) | growth at 10 µM (HCC 2998) | growth at 10 µM (UACC-257) | growth at 10 µM (HOP-62) | also measured
1 | COc1cccc(-c2nc3sccn3c2-c2ccnc(NCCNC(=O)c3ccccc3)n2)c1 | 92.7% | 24.6% | > 10 µM | 70.5% | 66.3% | 79.8% | 110% | 100% | 114% | 94.2% | 84.3% | 109% | 73.3% | 97.7% | 75.3% | 86.3% | 99.1% | 114% | 69.7% | 111% | growth at 10 µM (COLO 205): 51.8%; growth at 10 µM (SNB-75): 92.6%; growth at 10 µM (MDA-MB-435): 55.2%; growth at 10 µM (HT-29): 53.5%; growth at 10 µM (BT-549): 85.1%; growth at 10 µM (EKVX): 106%; growth at 10 µM (LOX IMVI): 54.8%
2 | COc1cccc(-c2nc3sccn3c2-c2ccnc(NCCNC(=O)c3ccc(N4CCOCC4)c(C(F)(F)F)c3)n2)c1 | 89.7% | 41.3% | > 10 µM | 69.6% | 64.6% | 76.7% | 105% | 111% | 108% | 85.2% | 68.8% | 102% | 86.5% | 79% | 76.2% | 78.5% | 96.9% | 93.3% | 87.7% | 99.4% | growth at 10 µM (COLO 205): 69%; growth at 10 µM (SNB-75): 82.5%; growth at 10 µM (MDA-MB-435): 60.8%; growth at 10 µM (HT-29): 50%; growth at 10 µM (BT-549): 74.8%; growth at 10 µM (EKVX): 74.1%; growth at 10 µM (LOX IMVI): 73.5%
3 | O=C(NCCNc1nccc(-c2c(-c3cccc(O)c3)nc3sccn23)n1)c1ccc(N2CCOCC2)c(C(F)(F)F)c1 | 79.1% | 5.88% | > 10 µM | 95.4% | 47.8% | 76.1% | 109% | 94.9% | 111% | 113% | 66.9% | 105% | 66.7% | 77.8% | 64.1% | 57.6% | 91.2% | 106% | 15.8% | 96.7% | growth at 10 µM (COLO 205): 43.4%; growth at 10 µM (SNB-75): 58%; growth at 10 µM (MDA-MB-435): 20.9%; growth at 10 µM (HT-29): 68.6%; growth at 10 µM (BT-549): 53.8%; growth at 10 µM (EKVX): 74%; growth at 10 µM (LOX IMVI): 42.2%
